# TRPC6 inhibitor: mouse TRPC6 channel inhibition. Q61143. HEK293-TRPC6, membrane potential dye, ACh-evoked depolarization; hits give low values. B-score at 10 µM. 310,000 compounds, 1.1% hits;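 active = B-score under library mean minus 3 SD, initial fluorescence not abnormally high, positive integrated signal ratio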;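 also: B-score derived from integrated fluorescence ratio over the kinetic read; more negative B-score means stronger inhibition of depolarization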
# Target sequence (Q61143 whole entry, looked up): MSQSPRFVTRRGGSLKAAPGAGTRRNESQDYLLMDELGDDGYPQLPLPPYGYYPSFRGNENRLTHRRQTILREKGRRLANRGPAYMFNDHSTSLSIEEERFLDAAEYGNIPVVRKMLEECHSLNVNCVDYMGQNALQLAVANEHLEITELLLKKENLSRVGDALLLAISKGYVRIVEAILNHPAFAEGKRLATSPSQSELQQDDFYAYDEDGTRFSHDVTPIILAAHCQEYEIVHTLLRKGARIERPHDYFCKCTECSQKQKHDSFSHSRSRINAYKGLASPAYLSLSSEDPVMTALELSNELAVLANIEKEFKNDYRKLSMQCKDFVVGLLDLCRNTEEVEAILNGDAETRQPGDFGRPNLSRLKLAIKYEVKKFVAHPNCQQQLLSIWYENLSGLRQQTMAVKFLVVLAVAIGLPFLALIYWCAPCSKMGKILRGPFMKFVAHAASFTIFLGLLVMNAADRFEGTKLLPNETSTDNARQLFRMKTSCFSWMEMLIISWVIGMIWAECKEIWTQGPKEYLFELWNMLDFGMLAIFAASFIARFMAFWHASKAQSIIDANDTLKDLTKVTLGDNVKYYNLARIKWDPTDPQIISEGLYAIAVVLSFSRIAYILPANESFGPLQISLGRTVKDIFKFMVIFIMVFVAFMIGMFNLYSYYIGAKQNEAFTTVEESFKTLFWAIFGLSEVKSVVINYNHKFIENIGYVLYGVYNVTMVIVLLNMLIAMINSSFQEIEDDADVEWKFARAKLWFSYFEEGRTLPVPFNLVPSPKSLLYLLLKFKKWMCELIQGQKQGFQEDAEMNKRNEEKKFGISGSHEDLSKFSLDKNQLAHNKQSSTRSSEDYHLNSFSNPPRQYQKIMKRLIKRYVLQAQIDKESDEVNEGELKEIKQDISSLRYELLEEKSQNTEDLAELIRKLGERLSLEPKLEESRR
# TRPC6 act: activates the mouse TRPC6 cation channel; 310,000 compounds, 0.13% hits; HEK293-TRPC6 membrane potential dye fluorescence; hits give high values; AID 2550; Q61143; B-score at 10 µM;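 active = B-score of the integrated fluorescence ratio above library mean plus 3 SD, and starting fluorescence ratio within library mean plus 5 SD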;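 also: higher score means more depolarization so channel activation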
# TRPC4 act: opens the mouse TRPC4 cation channel; HEK293 TRPC4beta/mu-opioid, Fluo4 calcium fluorescence; hits give high values; B-score at 10 µM; Q9QUQ5; 310,000 compounds, 0.49% hits;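 active = B-score above 5 SD of library B-scores, and initial fluorescence ratio not above library mean plus 5 SD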;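 also: positive B-score marks a calcium rise read as TRPC4 activation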
#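 Test system: HEK293 cells stably co-expressing mouse TRPC4beta and mu-opioid receptor | Schedule: Fluo4 dye loading 45 min at room temperature, 110 s recording | Measured by: Kinetic Fluo4 calcium fluorescence, 5 s baseline at 1 Hz | Evaluation: B score of integrated ratio | Controls: Buffer (low) and maximal DAMGO (high)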
# TRPC4 inh: TRPC4 (mouse) channel inhibition | B-score at 10 µM | 300,000 compounds, 0.39% hits | AID 2247 | HEK293 TRPC4beta/mu-opioid, DAMGO-evoked Fluo4 calcium flux; hits give low values;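 active = B-score over 3 SD under the library average, no early fluorescence shift, positive overall ratio signal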
#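 Assay system: TRPC4beta/mu-opioid receptor HEK293 cell line; compound dosing: single concentration per test compound; detection: Fluo4 Ca2+ flux fluorescence; evaluation: per-well B score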
# TRPC4 potent: allosteric potentiators of mouse TRPC4 channel. HEK293 TRPC4beta/mu-opioid, DAMGO EC20, Fluo-4 Ca2+ flux; hits give high values. AID 2227. 310,000 compounds, 0.42% hits. B-score at 10 µM. Q9QUQ5;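 active = B-score of calcium response area above 5 SD of library B-scores, with initial fluorescence ratio within 5 SD of library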;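 also: B-score of integrated fluorescence ratio over time as area under calcium response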
# TRPC4 spec 2: second check of whether TRPC6 inhibitors also affect mouse TRPC4 | shares compounds with TRPC6 inhibitor | inhibition, % at 10 µM | 920 compounds, 42% hits | HEK293 TRPC4/MOR, membrane potential dye fluorescence; channel activated by saturating DAMGO dose;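 active = compounds whose fluorescence signal differed from control wells by over 3 SD, either direction, in both duplicate plates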
# TRPC4 spec: selectivity of TRPC6 inhibitors: effect on mouse TRPC4; shares compounds with TRPC6 inhibitor; HEK293 TRPC4/mu-opioid, membrane potential fluorescence; activity change, negative = inhibition, % at 10 µM; 920 compounds, 61% hits;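 active = rise or fall in signal beyond 3 SD of buffer-only wells in both replicate plates, either sign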;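 also: integrated kinetic ratio of fluorescence range over baseline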
# HEK293 MPD ctr 2-1: parental HEK293 nonspecific activity of TRPC6 inhibitors, second screen | 920 compounds, 31% hits | signal change vs control, % at 10 µM | parental HEK293 membrane potential dye fluorescence; maximal acetylcholine challenge after compound addition | shares compounds with TRPC6 inhibitor | AID 2779;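 active = membrane potential signal moving either way by over 3 SD of the maximum-effect control, in both duplicate plates, meaning non-specific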
# HEK293 MPD ctr-1: parental HEK293 nonspecific activity of TRPC6 inhibitors. membrane potential signal change, % at 10 µM. AID 2780. parental HEK293 membrane potential dye fluorescence. shares compounds with TRPC6 inhibitor. 920 compounds, 60% hits;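 active = membrane potential signal shifting up or down by more than 3 SD of buffer-only wells, on both duplicate plates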
# HEK293 MPD ctr-2: parental HEK293 nonspecific activity of TRPC6 modulators. membrane potential signal change, % at 10 µM. shares compounds with TRPC6 inhibitor. 2,400 compounds, 51% hits. membrane potential dye fluorescence;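 active = membrane potential signal moves up or down beyond 5 SD from buffer-only wells, on both duplicate plates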
# HEK293 MPD ctr 2-2: second counter-screen for TRPC6 modulators: effect in parental HEK293 cells; shares compounds with TRPC6 inhibitor; membrane potential dye fluorescence; after compound, maximal acetylcholine stimulation; inhibition, % at 10 µM; 2,400 compounds, 14% hits;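 active = membrane potential signal drops by more than 5 SD from the mean control signal, in both duplicate plates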;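 also: plate controls were acetylcholine ECmax control wells for no effect and buffer only wells for full effect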
# TRPC4 ctr mod: tests whether TRPC6 modulators also affect mouse TRPC4; 2,400 compounds, 69% hits; HEK293 TRPC4/mu-opioid, membrane potential fluorescence; percent change from control (negative = decrease, positive = increase), % at 10 µM; shares compounds with TRPC6 inhibitor;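 active = membrane potential signal moved up or down beyond 5 SD of buffer control wells, in both duplicate plates, actives on both sides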;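 also: plate controls were assay buffer wells for no effect and DAMGO maximal-effect wells for full effect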
# TRPC4 ctr inh 2: mouse TRPC4 off-target activity of TRPC6 modulators, second screen; shares compounds with TRPC6 inhibitor; HEK293 TRPC4/mu-opioid, membrane potential dye fluorescence; stimulated with maximal-effect DAMGO; inhibition, % at 10 µM; 2,400 compounds, 55% hits;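 active = drop in membrane potential signal beyond 5 SD of the control wells in both duplicate plates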;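 also: TRPC4 counter screen for TRPC6 hits run under conditions tuned for TRPC6 not TRPC4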
# TRPC6 inh conf: mouse TRPC6 inhibitor confirmation. HEK293-TRPC6, membrane potential dye, ACh-evoked depolarization. inhibition, % at 10 µM. 3,300 compounds, 43% hits. shares compounds with TRPC6 inhibitor;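 active = fluorescence ratio falls more than 5 SD below the full-stimulation control mean, in both duplicate runs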;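 also: integrated fluorescence ratio of peak minus minimum over baseline after agonist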
# TRPC6 act conf: mouse TRPC6 activator confirmation; shares compounds with TRPC6 inhibitor; HEK293-TRPC6 membrane potential dye fluorescence, FDSS; activation, % at 10 µM; 2,800 compounds, 11% hits;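 active = ratio signal rise beyond 5 SD above unstimulated control wells' mean, seen in both duplicate runs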;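 also: plate controls were buffer EC0 wells for no effect and acetylcholine ECmax response for full effect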
# Numbers without * were called inactive; i = inactive; x = no result given. Only some compounds are listed: those with a hit (about 2.3% of all), similar ones and a draw of the others.
SMILES,TRPC6 inhibitor,TRPC6 act,TRPC4 act,TRPC4 inh,TRPC4 potent,HEK293 MPD ctr-2,HEK293 MPD ctr 2-2,TRPC4 ctr mod,TRPC4 ctr inh 2,TRPC6 inh conf,TRPC6 act conf,others
CCN(CC)CCOC(=O)C1(C2CCCCC2)CCCCC1,-6.15*,i,i,i,i,182.5%*,77.0%*,40.5%*,i,76.5%*,x,
CC(=O)c1ccc(NC(=O)Nc2ccncc2)cc1,-5.22*,i,43*,-6*,i,-142.5%*,73.5%*,-11.5%*,52.0%*,48.0%*,i,
Cc1cc(NCc2ccccn2)nc2ccccc12,-8.87*,i,i,i,i,x,x,x,x,94.7%*,i,TRPC4 spec 2=49.0%*;TRPC4 spec=-20.1%*;HEK293 MPD ctr 2-1=i;HEK293 MPD ctr-1=-292.5%*
O/C(=C\c1nc2ccccc2nc1/C=C(\O)c1ccccc1)c1ccccc1,i,12.6*,i,i,i,268.5%*,i,i,i,i,i,
CCOc1ccc(/C=C/c2nc(C#N)c(NCCCN(C)C)o2)cc1,-5.47*,i,i,i,i,i,i,i,55.5%*,38.5%*,i,
O=C(NCCc1ccccc1)/C(=C\c1cccc([N+](=O)[O-])c1)NC(=O)c1ccco1,i,i,i,i,i,x,x,x,x,x,x,
CCN(CC)C(=O)c1cc2sc3ccccc3c2s1,i,i,i,i,i,x,x,x,x,x,x,
N#Cc1ccc2[nH]c(CO)c(-c3ccccc3)c2c1,-5.36*,i,i,i,i,-83.5%*,i,-27.0%*,45.0%*,i,i,
C=C(C)C1CCC(C)=C1COC(=O)Nc1ccccc1 (stereo unspecified),i,i,i,i,i,x,x,x,x,x,x,
CCCCCCCCCCCCOC1OC(CO)C(O)C(O)C1NC(C)=O (stereo unspecified),i,i,i,i,i,x,x,x,x,x,x,
CS(=O)(=O)Nc1ccc2c(c1)C(=O)OC2,i,i,i,i,i,x,x,x,x,x,x,
CCOC(=O)C1CCN(C(=O)CCC(=O)NNc2nc3ccccc3c3nc(C)nn23)CC1,i,i,i,i,i,x,x,x,x,x,x,
Cc1c(CN(C)C)c2c(n1C)C(=O)c1ccc(Br)cc1-2,-11*,i,i,i,i,-177.5%*,67.0%*,-31.5%*,59.0%*,66.5%*,i,
O=C(CSc1nnc(CNC(=O)c2ccco2)o1)Nc1cccc(F)c1,i,i,i,i,i,x,x,x,x,x,x,
O=C1CCCC2=C1C(c1ccccc1)CC(=O)N2c1ccc(F)cc1F (stereo unspecified),i,i,i,i,i,x,x,x,x,x,x,
CCc1nnc(NC(=O)C2CCCN2C(=O)Nc2ccc(Cl)cc2)s1 (stereo unspecified),i,i,i,i,i,x,x,x,x,x,x,
O=C(Nc1cccc(NC(=O)c2ccc(Cl)cc2Cl)c1)c1cccnc1,i,i,i,i,i,x,x,x,x,x,x,
CCCCCCn1cc(C(=O)O)c(=O)c2cc(F)c(N3CCN(C)CC3)cc21,-5.55*,i,i,i,i,-267.5%*,70.0%*,-52.0%*,51.5%*,44.0%*,i,
CCCCCCn1c(=O)[nH]c2c(c1=O)CCC2,i,i,i,i,i,x,x,x,x,x,x,
Cc1nnc(-c2ccc(Cl)cc2)nc1NCCN(C)C,-5.02*,i,i,i,i,i,i,i,i,i,i,
O=C(NC1CCN(Cc2ccccc2)CC1)c1ccc2c(c1)[nH]c(=O)n2Cc1ccc(F)cc1,i,i,i,i,i,x,x,x,x,x,x,
COc1ccc(NC(=O)CC2Nc3cccc4cccc(c34)NC2=O)cc1 (stereo unspecified),i,i,i,i,i,x,x,x,x,x,x,
COc1ccc(NC2=Nc3cccc4cccc2c34)cc1OC,i,i,i,i,i,x,x,x,x,x,x,
COc1ccc(NC2CCCN(C(=O)CCc3cn[nH]c3)C2)cc1 (stereo unspecified),i,i,i,i,i,x,x,x,x,x,x,
CCOC(=O)c1c(C)n(C)c2ccc(O)c(CN(CC)CC)c12,-6.45*,i,i,i,i,-112.0%*,i,-14.0%*,52.5%*,54.0%*,i,
Cc1ccc2sc(N(CCCN(C)C)C(=O)c3ccc(Br)s3)nc2c1C,-6.53*,i,i,i,i,i,i,-20.0%*,80.5%*,i,i,
Brc1ccc(Oc2ncc(CN3CCN(c4ccccc4)CC3)s2)cc1,-5.39*,i,i,i,i,i,i,i,i,i,i,
CCCCN(CCCC)c1nc(OC)nc(-n2nnc(C(C)=O)c2C)n1,i,11.5*,i,i,i,240.5%*,i,57.0%*,i,i,96.0%*,

# Screens from PubChem BioAssay.
